The values that follow come from ChEMBL document CHEMBL1159098, “A new series of flavones, thioflavones, and flavanones as selective monoamine oxidase-B inhibitors” (Bioorg Med Chem, 2010).

pIC50: −log10 of the molar value.

A word on the inhibition: it is the percentage by which the read-out fell short of the control. Broadly, the pIC50 is the negative decadic logarithm of the IC50, by convention in mol/L. A high value points to a low IC50.

Data set [1] concerns the target T1, Amine oxidase [flavin-containing] A (Homo sapiens, UniProt P21397).
T1 sequence (P21397 whole entry): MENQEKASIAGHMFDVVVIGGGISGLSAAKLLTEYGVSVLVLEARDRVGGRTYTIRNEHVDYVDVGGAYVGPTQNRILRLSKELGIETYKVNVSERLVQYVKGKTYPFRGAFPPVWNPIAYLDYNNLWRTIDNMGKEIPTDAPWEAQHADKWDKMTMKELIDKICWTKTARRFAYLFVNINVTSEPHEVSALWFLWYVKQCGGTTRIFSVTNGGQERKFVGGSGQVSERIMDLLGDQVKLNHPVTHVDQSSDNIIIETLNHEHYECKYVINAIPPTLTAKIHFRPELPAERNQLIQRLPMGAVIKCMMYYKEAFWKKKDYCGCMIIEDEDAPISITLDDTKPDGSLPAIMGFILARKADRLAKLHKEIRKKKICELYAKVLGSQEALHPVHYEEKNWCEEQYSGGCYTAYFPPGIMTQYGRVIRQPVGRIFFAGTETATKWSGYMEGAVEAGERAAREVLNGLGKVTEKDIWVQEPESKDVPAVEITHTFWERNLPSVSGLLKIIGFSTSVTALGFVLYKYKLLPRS
Briefly: Inhibition of human recombinant MAOA expressed in BTI-TN-5B1-4 cells at 100 uM by para-tyramine oxidation assay. The following applies: for inhibition (INH): human, bti-tn-5b1-4, 100 µM. It is filed as cell-based.

For data set [2], the target named is T2, Amine oxidase [flavin-containing] B (Homo sapiens, UniProt P27338).
T2 sequence (P27338 whole entry): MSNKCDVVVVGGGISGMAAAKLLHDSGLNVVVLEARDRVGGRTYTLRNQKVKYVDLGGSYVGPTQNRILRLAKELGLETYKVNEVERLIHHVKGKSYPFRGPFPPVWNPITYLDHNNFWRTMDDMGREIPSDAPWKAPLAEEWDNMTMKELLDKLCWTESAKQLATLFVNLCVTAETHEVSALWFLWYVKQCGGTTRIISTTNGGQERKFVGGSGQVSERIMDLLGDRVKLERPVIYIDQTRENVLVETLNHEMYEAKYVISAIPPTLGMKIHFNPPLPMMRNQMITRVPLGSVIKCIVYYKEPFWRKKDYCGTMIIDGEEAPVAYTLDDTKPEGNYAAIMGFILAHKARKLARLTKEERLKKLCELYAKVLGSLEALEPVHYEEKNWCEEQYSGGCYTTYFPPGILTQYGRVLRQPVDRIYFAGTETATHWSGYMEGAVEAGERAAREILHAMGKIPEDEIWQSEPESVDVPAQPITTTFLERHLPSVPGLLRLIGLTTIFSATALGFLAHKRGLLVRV
The data set can be described thus: Inhibition of human recombinant MAOB expressed in BTI-TN-5B1-4 cells at 100 uM by para-tyramine oxidation assay. It is filed as cell-based. The following applies: for inhibition at 100 µM: BTI-TN-5B1-4, human; for inhibition (INH): human, bti-tn-5b1-4, 100 µM.

Data set [3] addresses T2, Amine oxidase [flavin-containing] B. The data set can be described thus: Inhibition of human recombinant MAOB expressed in BTI-TN-5B1-4 cells at 100 nM before washing by centrifugation-ultrafiltration method. In kind it is cell-based. The following applies: BTI-TN-5B1-4, human. The method in brief:
(§1)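 Recombinant hMAO-B was incubated with one concentration of inhibitor in 0.05 M sodium phosphate pH 7.4 for 15 min at 37 °C. One aliquot was kept at 4 °C unwashed. The rest was washed three times by 30 kDa ultrafiltration (9000g, 20 min, 4 °C) and resuspended in buffer.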

For data set [4] the target is unchanged. It is filed as cell-based, BTI-TN-5B1-4.
For data set [5], the species on record is Homo sapiens. Briefly: Selectivity for human MAOB over human MAOA. The method in brief:
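Selectivity index = IC50(hMAO-A)/IC50(hMAO-B), both from Amplex Red/p-tyramine fluorimetric assays on insect-cell recombinant enzymes.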

The target of data set [6] is T2, Amine oxidase [flavin-containing] B. The data set can be described thus: Inhibition of human recombinant MAOB expressed in BTI-TN-5B1-4 cells at 100 nM after repeated washing by centrifugation-ultrafiltration method. The following applies: BTI-TN-5B1-4, human. In kind it is cell-based. The method in brief:
as §1

A short description of data set [7]: Inhibition of human monoamine oxidase.
In data set [8] the target is T1, Amine oxidase [flavin-containing] A. Briefly: Inhibition of human MAOA. The method in brief:
(§2)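 Recombinant human MAO-A or -B as microsomes from baculovirus-infected BTI-TN-5B1-4 insect cells, dosed to oxidize 165 pmol p-tyramine/min in controls (A 1.1 µg, B 7.5 µg protein). Preincubated with inhibitor 15 min at 37 °C in 0.05 M sodium phosphate pH 7.4. Started with 1 mM p-tyramine, 200 µM Amplex Red, 1 U/ml HRP (final). Resorufin fluorescence (ex 545/em 590 nm) read over 15 min at 37 °C, background subtracted.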

The target of data set [9] is T2, Amine oxidase [flavin-containing] B. The data set can be described thus: Inhibition of human MAOB. The procedure, abridged: as §2
Data set [10] addresses T1, Amine oxidase [flavin-containing] A. The data set can be described thus: Inhibition of human recombinant MAOA expressed in BTI-TN-5B1-4 cells at 500 uM before washing by centrifugation-ultrafiltration method. In kind it is cell-based. The conditions noted are these: BTI-TN-5B1-4, human.
The target in data set [11] is T2, Amine oxidase [flavin-containing] B. The data set can be described thus: Inhibition of human recombinant MAOB expressed in BTI-TN-5B1-4 cells at 1 mM by para-tyramine oxidation assay. In kind it is cell-based. The following applies: bti-tn-5b1-4, 1000 µM.

Take `S=c1cc(-c2ccccc2)oc2ccccc12`: in data set [1], the “inhibition (INH)” value was “Not Active”. Besides, in [2], the inhibition at 100 µM came to 40%.

With `Cc1ccc2c(=O)cc(-c3ccc(F)cc3)oc2c1`, the “inhibition (INH)” value in data set [1] was “Not Active”. The inhibition at 100 µM in data set [2] turned out to be 40%.

With `COc1ccc(-c2cc(=S)c3ccc(F)cc3o2)cc1`, the “inhibition (INH)” value in data set [1] was “Not Active”. Also, in data set [2], the inhibition at 100 µM turned out to be 40%.

`Cc1ccc2c(=S)cc(-c3ccccc3)oc2c1`: the “inhibition (INH)” value in data set [1] is “Not Active”. The inhibition at 100 µM in data set [2] was 40%.

As for `COc1ccc(-c2cc(=S)c3ccc(C)cc3o2)cc1`, in [1], the “inhibition (INH)” value is “Not Active”. Moreover, the inhibition at 100 µM in [2] came to 40%.

Regarding `Cc1ccc2c(=S)cc(-c3ccc(F)cc3)oc2c1`, the “inhibition (INH)” value in [1] is recorded as “Not Active”. The inhibition at 100 µM in data set [2] was 40%.

Regarding `Fc1ccc(-c2cc(=S)c3ccccc3o2)cc1`, the “inhibition (INH)” value in data set [1] and in data set [2] was “Not Active” in each case.

For `Cc1ccc2c(c1)OC(c1ccc(F)cc1)CC2=O` (racemic), the inhibition at 0.1 µM is 38.4% in data set [3] and 36.5% in data set [6]. This compound showed a pIC50 in data set [4] of 6.89. Further, the “inhibition (INH)” value in data set [1] is on record as “Not Active”. Further, the Ratio IC50 in [5] was greater than 769.

In the case of `COc1ccc2c(=O)cc(-c3ccccc3)oc2c1` [7-METHOXYFLAVONE], the “inhibition (INH)” value in data set [1] is listed as “Not Active”. In addition, in data set [2], the inhibition at 100 µM was 40%.

On to `Cc1ccc2c(=O)cc(-c3ccccc3)oc2c1` [7-METHYLFLAVONE], for which the “inhibition (INH)” value in data set [1] and in [2] was “Not Active” throughout.

In data set [7], `O=C1c2c(O)cc(O)cc2O[C@H](c2ccc(O)c(O)c2)[C@H]1O` [(+)-TAXIFOLIN] showed a pIC50 of 3.81.

Turning to `O=c1cc(-c2ccc(O)cc2)oc2cc(O)cc(O)c12` [APIGENIN], the pIC50 in data set [8] is 5.77; in data set [9] it was 4.89.

In data set [7], `O=C1c2c(O)cc(O)cc2O[C@H](c2ccc(O)cc2)[C@H]1O` [DIHYDROKAEMPFEROL] gave a pIC50 of 3.82.

Regarding `COc1c(O)cc2oc(-c3ccc(O)c(O)c3)cc(=O)c2c1O` [EUPAFOLIN], in data set [7], the pIC50 was 4.60. This pIC50 is 0.78 log units higher than that of the compound before.

Regarding `O=c1cc(-c2ccccc2)oc2ccccc12` [FLAVONE], the inhibition at 100 µM in data set [1] (BTI-TN-5B1-4, human) was found to be 40%. Moreover, the “inhibition (INH)” value in data set [2] is given as “Not Active”.

For the compound `COc1cc(-c2cc(=O)c3c(O)c(OC)c(O)cc3o2)ccc1O` [JACEOSIDINE], the pIC50 in data set [7] is 4.72.

Regarding `O=c1cc(-c2ccc(O)c(O)c2)oc2cc(O)cc(O)c12` [LUTEOLIN], the pIC50 in [8] is 5.31; in data set [9], 4.22.

As for `O=C(NCCN1CCOCC1)c1ccc(Cl)cc1` [MOCLOBEMIDE], the inhibition at 500 µM in data set [10] was 84.8%. Further, the “inhibition (INH)” value in [11] is listed as “Not Active”.

In the case of `O=c1c(O)c(-c2ccc(O)c(O)c2)oc2cc(O)cc(O)c12` [QUERCETIN], the values for the pIC50 in [8] and in data set [9] were 5.55 and 4.05, respectively.
